# Reference: ChEMBL document CHEMBL1921795, “Discovery, synthesis, and structure-activity relationship development of a series of N-4-(2,5-dioxopyrrolidin-1-yl)phenylpicolinamides (VU0400195, ML182): characterization of a novel positive allosteric modulator of the metabotropic glutamate receptor 4 (mGlu(4)) with oral efficacy in an …” (J Med Chem, 2011)
# How the values were obtained:
# [1] = target: T1, Metabotropic glutamate receptor 4 (Homo sapiens, UniProt Q14833); assay: Positive allosteric modulator activity at human mGlu4 receptor expressed in CHO cells expressing Gqi5 by calcium mobilization assay
# T1 sequence (Q14833 whole entry): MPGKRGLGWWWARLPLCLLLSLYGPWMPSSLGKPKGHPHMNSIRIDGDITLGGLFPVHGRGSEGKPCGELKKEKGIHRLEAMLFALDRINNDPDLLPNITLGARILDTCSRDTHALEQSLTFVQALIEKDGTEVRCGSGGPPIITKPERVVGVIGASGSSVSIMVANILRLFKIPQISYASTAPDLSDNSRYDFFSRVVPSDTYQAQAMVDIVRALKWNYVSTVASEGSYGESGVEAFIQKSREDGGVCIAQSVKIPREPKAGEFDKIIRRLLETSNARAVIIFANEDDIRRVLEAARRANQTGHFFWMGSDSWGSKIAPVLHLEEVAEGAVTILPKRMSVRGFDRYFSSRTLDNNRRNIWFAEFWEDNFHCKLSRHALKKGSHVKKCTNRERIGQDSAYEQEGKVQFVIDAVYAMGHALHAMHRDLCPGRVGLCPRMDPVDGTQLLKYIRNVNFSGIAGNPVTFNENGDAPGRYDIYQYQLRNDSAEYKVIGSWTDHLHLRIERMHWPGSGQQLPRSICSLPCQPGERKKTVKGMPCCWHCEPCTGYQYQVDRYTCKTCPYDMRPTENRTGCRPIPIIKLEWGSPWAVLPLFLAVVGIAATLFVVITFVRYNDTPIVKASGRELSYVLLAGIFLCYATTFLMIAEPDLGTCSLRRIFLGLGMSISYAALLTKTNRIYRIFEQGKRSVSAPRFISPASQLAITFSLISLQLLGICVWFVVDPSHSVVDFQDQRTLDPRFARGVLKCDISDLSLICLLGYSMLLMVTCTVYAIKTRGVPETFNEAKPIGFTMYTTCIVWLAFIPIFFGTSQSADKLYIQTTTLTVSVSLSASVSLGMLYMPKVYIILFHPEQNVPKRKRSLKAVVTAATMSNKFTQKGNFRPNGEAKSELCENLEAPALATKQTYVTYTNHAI
# [2] = target: T1, Metabotropic glutamate receptor 4; assay: Positive allosteric modulation of human mGlu4 receptor expressed in CHO cells coexpressing Gqi5 assessed as potentiation of glutamate-induced calcium mobilization relative to (-)-PHCCC; format: functional, cell-based
# In short: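 CHO cells stably expressing human mGlu4 with chimeric Gqi5, plated overnight, loaded 45 min at 37 °C with 1 µM Fluo-4 AM. Compound (10-point, 1:3 dilutions) was added about 2.5 min before an EC20 glutamate, then EC80 glutamate 2 min later. Ca2+ fluorescence read at 470/540 nm. Four-parameter logistic fit.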
# [3] = target: Metabotropic glutamate receptor 4 (Rattus norvegicus, UniProt P31423); assay: Positive allosteric modulator activity at rat mGlu4 receptor by thallium flux assay
# Metabotropic glutamate receptor 4 (Rattus norvegicus, UniProt P31423), sequence (P31423 whole entry): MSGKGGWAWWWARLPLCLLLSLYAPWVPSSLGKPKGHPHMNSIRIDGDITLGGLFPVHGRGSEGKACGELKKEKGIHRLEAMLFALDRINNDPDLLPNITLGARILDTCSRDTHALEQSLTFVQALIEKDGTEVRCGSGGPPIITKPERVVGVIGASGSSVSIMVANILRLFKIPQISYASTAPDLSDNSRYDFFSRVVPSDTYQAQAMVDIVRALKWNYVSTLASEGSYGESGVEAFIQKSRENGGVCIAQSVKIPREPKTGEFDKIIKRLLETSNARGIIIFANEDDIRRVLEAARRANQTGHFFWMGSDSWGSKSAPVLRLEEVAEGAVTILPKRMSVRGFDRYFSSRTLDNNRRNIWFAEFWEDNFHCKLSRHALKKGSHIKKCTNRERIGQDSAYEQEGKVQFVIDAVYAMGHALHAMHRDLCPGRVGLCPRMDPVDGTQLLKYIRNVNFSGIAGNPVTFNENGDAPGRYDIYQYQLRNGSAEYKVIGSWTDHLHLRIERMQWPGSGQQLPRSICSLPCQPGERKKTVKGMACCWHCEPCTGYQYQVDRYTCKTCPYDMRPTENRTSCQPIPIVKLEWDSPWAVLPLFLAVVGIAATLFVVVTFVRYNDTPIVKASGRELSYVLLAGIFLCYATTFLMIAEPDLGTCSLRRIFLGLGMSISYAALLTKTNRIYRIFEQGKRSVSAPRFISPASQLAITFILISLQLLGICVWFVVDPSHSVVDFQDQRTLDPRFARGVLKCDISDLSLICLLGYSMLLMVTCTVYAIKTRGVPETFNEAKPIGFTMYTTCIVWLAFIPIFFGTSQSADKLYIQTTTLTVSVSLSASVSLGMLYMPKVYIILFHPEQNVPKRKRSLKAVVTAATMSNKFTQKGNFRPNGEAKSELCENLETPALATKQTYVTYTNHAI
# [4] = target: Metabotropic glutamate receptor 4 (Rattus norvegicus) (UniProt P31423); assay: Positive allosteric modulator activity at rat mGlu4 receptor by thallium flux assay at 30 uM relative to glutamate
# Metabotropic glutamate receptor 4 (Rattus norvegicus), sequence (P31423 whole entry): as above
# [5] = target: Metabotropic glutamate receptor 4 (Rattus norvegicus) (UniProt P31423); assay: Positive allosteric modulation of rat mGlu4 receptor assessed as potentiation of glutamate-induced thallium flux relative to (-)-PHCCC; parameters: concentration or dose not given beside the values
# Rattus norvegicus [6] = assay: Half life in Sprague-Dawley rat at 1 mg/kg, iv by LC/MS analysis; format: ADME, organism-based; parameters: dose 1 mg/kg, route intravenous; settings: in vivo
# In short: (§1)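 Male Sprague-Dawley rats (n=2, 250-300 g), carotid and jugular cannulated; 1 mg/kg iv via jugular catheter in 20% DMSO/80% saline. Arterial blood from pre-dose to 24 h, EDTA plasma analysed by LC/MS/MS; noncompartmental analysis of individual profiles.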
# Rattus norvegicus [7] = assay: Volume of distribution at steady state in Sprague-Dawley rat at 1 mg/kg, iv by LC/MS analysis; format: ADME, organism-based; parameters: dose 1 mg/kg, route intravenous; settings: in vivo; in short: as §1
# Rattus norvegicus [8] = assay: AUC (0 to 24 hrs) in Sprague-Dawley rat at 1 mg/kg, iv by LC/MS analysis; format: ADME, organism-based, Plasma; parameters: time < 24 hr, dose 1 mg/kg, route intravenous; settings: in vivo
# In short: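 Male Sprague-Dawley rats (n=2, 250-300 g) with carotid artery and jugular vein catheters, acclimated about one week, fed ad libitum. Dose given through the jugular catheter in 20% DMSO/80% saline at 1 mL/kg. Carotid blood drawn pre-dose and at 2, 7, 15, 30 min and 1, 2, 4, 7, 24 h into chilled EDTA tubes. Plasma measured by LC/MS/MS; parameters from noncompartmental analysis of individual profiles.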
# Rattus norvegicus [9] = assay: AUC (0 to 24 hrs) in Sprague-Dawley rat at 10 mg/kg, po by LC/MS analysis; format: ADME, organism-based, Plasma; parameters: time < 24 hr, dose 10 mg/kg, route oral; settings: in vivo
# Rattus norvegicus [10] = assay: Cmax in Sprague-Dawley rat at 10 mg/kg, po by LC/MS analysis; format: ADME, organism-based; parameters: dose 10 mg/kg, route oral; settings: in vivo
# Rattus norvegicus [11] = assay: Oral bioavailability in Sprague-Dawley rat at 10 mg/kg by LC/MS analysis; format: ADME, organism-based; settings: in vivo
# Cytochrome P450 2D6 = Cytochrome P450 2D6 (Homo sapiens, UniProt P10635); assay: Inhibition of CYP2D6 in human liver microsomes using […] as substrate; format: ADME, Microsome
# Cytochrome P450 2D6, sequence (P10635 whole entry): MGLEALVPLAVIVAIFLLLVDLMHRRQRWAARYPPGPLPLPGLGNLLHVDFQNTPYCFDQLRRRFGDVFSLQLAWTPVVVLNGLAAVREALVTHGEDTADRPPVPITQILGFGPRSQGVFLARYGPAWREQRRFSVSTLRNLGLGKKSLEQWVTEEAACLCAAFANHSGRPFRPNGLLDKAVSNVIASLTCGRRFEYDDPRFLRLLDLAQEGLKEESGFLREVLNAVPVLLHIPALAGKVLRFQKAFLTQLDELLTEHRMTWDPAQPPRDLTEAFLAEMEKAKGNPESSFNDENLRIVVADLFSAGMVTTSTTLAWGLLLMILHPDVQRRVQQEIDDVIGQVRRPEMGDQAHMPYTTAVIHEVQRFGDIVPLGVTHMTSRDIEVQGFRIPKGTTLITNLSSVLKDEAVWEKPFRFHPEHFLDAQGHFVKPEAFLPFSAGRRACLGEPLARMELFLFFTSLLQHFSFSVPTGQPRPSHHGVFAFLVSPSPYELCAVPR
# In short: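 Pooled human liver microsomes (0.1 mg/mL) with probe cocktail (phenacetin 10 µM, diclofenac 5 µM, dextromethorphan 5 µM, midazolam 2 µM) in 0.1 M phosphate pH 7.4; compound 100 nM–30 µM in duplicate, 15 min preincubation at 37 °C, then 1 mM NADPH for 8 min. LC/MS/MS of metabolite formation; IC50 derived.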
# Cytochrome P450 3A4 = Cytochrome P450 3A4 (Homo sapiens, UniProt P08684); assay: Inhibition of CYP3A4 in human liver microsomes using […] as substrate; format: ADME, Microsome
# Cytochrome P450 3A4, sequence (P08684 whole entry): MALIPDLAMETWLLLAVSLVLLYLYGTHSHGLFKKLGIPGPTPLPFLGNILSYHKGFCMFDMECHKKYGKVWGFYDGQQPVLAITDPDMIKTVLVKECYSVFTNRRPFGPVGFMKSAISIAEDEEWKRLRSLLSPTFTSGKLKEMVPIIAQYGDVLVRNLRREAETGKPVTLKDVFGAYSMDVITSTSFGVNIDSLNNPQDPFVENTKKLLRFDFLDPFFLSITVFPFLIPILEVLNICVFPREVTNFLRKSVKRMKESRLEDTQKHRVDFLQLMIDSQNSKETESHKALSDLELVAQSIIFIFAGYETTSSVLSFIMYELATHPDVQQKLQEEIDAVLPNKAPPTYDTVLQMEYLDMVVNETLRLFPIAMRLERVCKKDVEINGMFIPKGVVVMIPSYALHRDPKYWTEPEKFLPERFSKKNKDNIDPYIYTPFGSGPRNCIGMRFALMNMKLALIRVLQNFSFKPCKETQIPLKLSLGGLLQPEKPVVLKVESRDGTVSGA
# [12] = Intrinsic clearance in human hepatic microsomes; format: ADME, Microsome; settings: human liver microsomes
# [13] = Intrinsic clearance in rat hepatic microsomes at 1 uM by LC/MS/MS analysis; format: ADME, Microsome; settings: rat liver microsomes
# Plasma [14] = assay: Fraction unbound in human plasma; format: ADME, cell-free
# Plasma [15] = assay: Fraction unbound in rat plasma by equilibrium dialysis; format: ADME, cell-free
# In short: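 Rat plasma spiked with compound, equilibrium dialysis against 25 mM phosphate buffer pH 7.4 for 4 h at 37 °C with shaking; both chambers matrix-matched, acetonitrile-extracted and quantified by LC/MS/MS; triplicate.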
# Brain = assay: Fraction unbound in rat brain homogenate by equilibrium dialysis; format: ADME, tissue-based
# Cytochrome P450 1A2 = target: T2, Cytochrome P450 1A2 (Homo sapiens, UniProt P05177); assay: Inhibition of CYP1A2 in human liver microsomes using phenacetin as substrate
# T2 sequence (P05177 whole entry): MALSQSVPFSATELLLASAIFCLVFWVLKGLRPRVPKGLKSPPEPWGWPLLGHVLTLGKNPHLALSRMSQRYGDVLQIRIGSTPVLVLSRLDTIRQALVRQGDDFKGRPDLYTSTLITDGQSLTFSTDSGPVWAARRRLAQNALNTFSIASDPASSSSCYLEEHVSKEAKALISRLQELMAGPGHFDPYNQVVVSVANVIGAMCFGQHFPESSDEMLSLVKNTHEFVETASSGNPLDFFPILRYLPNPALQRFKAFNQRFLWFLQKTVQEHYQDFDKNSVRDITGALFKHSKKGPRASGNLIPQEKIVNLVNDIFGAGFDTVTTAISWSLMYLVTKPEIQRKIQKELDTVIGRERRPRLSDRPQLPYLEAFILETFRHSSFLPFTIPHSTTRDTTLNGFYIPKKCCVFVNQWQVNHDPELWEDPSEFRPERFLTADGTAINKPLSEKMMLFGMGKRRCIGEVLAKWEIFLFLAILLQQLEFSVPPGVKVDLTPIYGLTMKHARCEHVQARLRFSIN
# Cytochrome P450 2C9 = Cytochrome P450 2C9 (Homo sapiens, UniProt P11712); assay: Inhibition of CYP2C9 in human liver microsomes using diclofenac as substrate
# Cytochrome P450 2C9, sequence (P11712 whole entry): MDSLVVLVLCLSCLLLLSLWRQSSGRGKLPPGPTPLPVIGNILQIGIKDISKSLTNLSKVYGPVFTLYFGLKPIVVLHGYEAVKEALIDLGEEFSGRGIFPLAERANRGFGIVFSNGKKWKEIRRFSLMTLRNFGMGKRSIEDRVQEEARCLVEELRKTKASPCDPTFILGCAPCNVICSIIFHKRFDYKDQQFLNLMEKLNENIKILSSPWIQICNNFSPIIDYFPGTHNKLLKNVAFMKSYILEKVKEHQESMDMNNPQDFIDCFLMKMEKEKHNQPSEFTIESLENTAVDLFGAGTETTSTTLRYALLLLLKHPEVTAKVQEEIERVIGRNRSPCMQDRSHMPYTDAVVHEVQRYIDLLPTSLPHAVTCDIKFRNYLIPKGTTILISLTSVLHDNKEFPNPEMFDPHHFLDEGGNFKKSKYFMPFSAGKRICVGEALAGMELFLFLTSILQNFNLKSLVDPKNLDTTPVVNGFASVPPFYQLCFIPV
SMILES,Activity [2],EC50 [1],fold change (FC) [4],Activity [5],also measured
O=C(Nc1ccc(N2S(=O)(=O)c3ccccc3S2(=O)=O)cc1)c1cccnc1,27.7%,–,–,–,EC50 ([1]; cho): Not Active
O=C(Nc1ccc(N2S(=O)(=O)c3ccccc3S2(=O)=O)cc1)c1ccncn1,100%,179 nM,3.3,103%,EC50 [3]: 242 nM
CC1(C)[C@@H]2C(=O)N(c3ccc(NC(=O)c4ccccn4)cc3Cl)C(=O)[C@@H]21,100%,–,5.5,105%,–
O=S1(=O)c2ccccc2S(=O)(=O)N1c1ccc(NC2(c3ccccn3)CC2)cc1,62.7%,6400 nM,–,–,–
O=C(Nc1ccc(N2C(=O)CCC2=O)c(Cl)c1)c1ccccn1,74%,6200 nM,–,–,–
O=C(Nc1ccc(N2C(=O)c3ccccc3C2=O)c(Cl)c1)c1ccccn1,104%,–,23.6,132%,EC50 [3]: 66.8 nM
O=C(Nc1ccccn1)c1ccc(N2S(=O)(=O)c3ccccc3S2(=O)=O)cc1,30.7%,–,–,–,EC50 ([1]; cho): Not Active
O=C(Nc1ccc(N2CCCS2(=O)=O)cc1)c1ccccn1,25%,–,–,–,EC50 ([1]; cho): Not Active
Cl.O=C(Nc1ccc(N2C(=O)CC3(CCCCC3)C2=O)c(Cl)c1)c1ccccn1,–,–,–,–,t1/2 (Rattus norvegicus [6]): 1.56 h; Vdss (Rattus norvegicus [7]): 5.5 L/kg; AUC (Rattus norvegicus [8]): 346 ng·h/mL; AUC (Rattus norvegicus [9]): 813 ng·h/mL; Cmax (Rattus norvegicus [10]): 18.3 ng/mL; F (Rattus norvegicus [11]): 24.6%
O=C(Nc1ccc(N2S(=O)(=O)c3ccccc3S2(=O)=O)cc1)c1nccs1,122%,353 nM,4.7,127%,EC50 [3]: 201 nM
O=C(Nc1ccc(N2S(=O)(=O)c3ccccc3S2(=O)=O)cc1)c1cscn1,123%,104 nM,7.3,115%,EC50 [3]: 105 nM
O=C(Nc1ccc(N2C(=O)CC3(CCCCC3)C2=O)c(Cl)c1)c1ccccn1,–,–,–,–,IC50 (Cytochrome P450 2D6): > 30000 nM; IC50 (Cytochrome P450 3A4): > 30000 nM; CLint scaled [12]: 19.4 mL/min/kg; CLint scaled at 1 µM [13]: 66.7 mL/min/kg; Fu (Plasma [14]): 0.62%; Fu (Plasma [15]): 0.5%; Fu (Brain): 1.7%; IC50 (Cytochrome P450 1A2): > 30000 nM; IC50 (Cytochrome P450 2C9): > 30000 nM
COc1cc(NC(=O)c2ccccn2)ccc1Cl,–,–,–,–,IC50 (Cytochrome P450 2D6): > 30000 nM; IC50 (Cytochrome P450 1A2): < 100 nM; IC50 (Cytochrome P450 2C9): > 30000 nM
O=C(Nc1ccc(N2S(=O)(=O)c3ccccc3S2(=O)=O)cc1)c1cncs1,39.7%,–,–,–,EC50 ([1]; cho): Not Active
CC1(C)CC(=O)N(c2ccc(NC(=O)c3ccccn3)cc2Cl)C1=O,82%,1400 nM,–,–,–
O=C(Nc1ccc(N2C(=O)[C@H]3CCCC[C@H]3C2=O)c(Cl)c1)c1ccccn1,107%,–,8.3,129%,EC50 [3]: 645 nM
O=C(Nc1ccc(N2S(=O)(=O)c3ccccc3S2(=O)=O)cc1)c1cccc(F)n1,76.7%,1800 nM,–,–,–
O=C(Nc1ccc(N2S(=O)(=O)c3ccccc3S2(=O)=O)cc1)C1CCCCC1,48.3%,765 nM,–,–,–
CC1(c2ccccc2)CC(=O)N(c2ccc(NC(=O)c3ccccn3)cc2Cl)C1=O (racemic),124%,–,16.7,131%,–
O=C(Nc1ccc(N2S(=O)(=O)c3ccccc3S2(=O)=O)cc1F)c1ccccn1,67.7%,1100 nM,–,–,–
O=C(Nc1ccc(N2C(=O)[C@@H]3[C@H](C2=O)[C@@H]2CC[C@H]3O2)c(Cl)c1)c1ccccn1,90%,1300 nM,–,–,–
O=S1(=O)c2ccccc2S(=O)(=O)N1c1ccc(NCc2ccccn2)cc1,110%,1800 nM,–,–,–
O=C(Nc1ccc(N2C(=O)[C@@H]3[C@H](C2=O)[C@H]2C=C[C@@H]3CC2)c(Cl)c1)c1ccccn1,120%,–,5.2,122%,–
O=C(Nc1ccc(N2C(=O)c3cccc(Cl)c3C2=O)c(Cl)c1)c1ccccn1,130%,–,83,137%,EC50 [3]: 34.9 nM
O=C(Nc1ccc(N2S(=O)(=O)c3ccccc3S2(=O)=O)cc1)c1ccco1,110%,226 nM,–,–,–
O=C(Nc1ccc(N2S(=O)(=O)c3ccccc3S2(=O)=O)cc1)c1ccccc1,65%,402 nM,–,–,–
COc1cccc(C(=O)Nc2ccc(N3S(=O)(=O)c4ccccc4S3(=O)=O)cc2)n1,22%,–,–,–,EC50 ([1]; cho): Not Active
O=C(Nc1ccc(N2S(=O)(=O)c3ccccc3S2(=O)=O)cc1)c1ccncc1,22.3%,–,–,–,EC50 ([1]; cho): Not Active
